The subject of experiment [1] is HepG2. The experiment is described as follows: Antiproliferative activity against human HepG2 cells after 48 hrs by MTT assay. The class given is functional, cell-based. The settings on record: HepG2, 48 h. In a few lines:
(§1)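 Cells grown in DMEM with 10% FBS at 37 °C, 5% CO2; seeded at 6 × 10^3 cells/well, allowed to attach 12 h, then exposed to compound at final 50, 25, 10, 1 and 0.1 µM for 48 h. MTT (5 mg/mL) added for 4 h, formazan dissolved in DMSO, absorbance read at 490 nm; IC50 taken from the resulting curve.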
Background: Tetrazolium assays rely on reduction of a dye to a coloured formazan, in cell work by metabolically active cells.

Experiment [2] relates to MCF7. The experiment can be described thus: Antiproliferative activity against human MCF7 cells after 48 hrs by MTT assay. The settings on record: MCF7, 48 h. The class given is functional, cell-based. The method, boiled down:
as §1

In experiment [3] the target is Baculoviral IAP repeat-containing protein 5 (Homo sapiens) (UniProt O15392). The experiment can be described thus: Binding affinity to survivin (unknown origin) up to 1.8 uM after 20 mins by spectrofluorimetric titration method.
Chain of Baculoviral IAP repeat-containing protein 5 (Homo sapiens) (O15392 whole entry): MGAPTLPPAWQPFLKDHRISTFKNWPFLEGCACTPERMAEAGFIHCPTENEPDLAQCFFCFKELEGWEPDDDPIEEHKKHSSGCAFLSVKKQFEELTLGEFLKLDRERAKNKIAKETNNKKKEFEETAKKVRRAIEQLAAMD
A short description of experiment [4]: Antiproliferative activity against human QGY7701 cells after 48 hrs by MTT assay. The class given is cell-based. The settings on record: QGY7701, 48 h. The method, boiled down:
as §1

For experiment [5], the species on record is Homo sapiens. The experiment is described as follows: Inhibition of recombinant human topoisomerase-2-mediated decatenation at 10 uM using kinetoplast DNA as substrate after 30 mins agarose gel electrophoresis method relative to control. The method, boiled down:
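Human Topo II decatenation run by a contract laboratory. Compound or 50% DMSO combined with reaction mix and diluted enzyme, incubated 35 ± 2 °C for 30 min, then stop buffer added. Products separated on 1% agarose, stained 10 min with 2.3 µg/ml ethidium bromide, destained 20 min, bands quantified densitometrically. Doxorubicin at 1 and 10 µM as positive controls, no-compound negative control; run in duplicate.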

Activity calls are given as the source filed them. The calls are words filed in the database; no cut-off is given here. Bounds are passed on as bounds.

A word on the IC50: it is the concentration that gives 50% inhibition. Low values mean higher potency, high ones lower potency. Turning to `COc1cc(CNc2ccc(C(=O)NCCN(C)C)c3[nH]c4c(C)cccc4c(=O)c23)cc(OC)c1OC`, the IC50 in experiment [1] is 4.96 µM; in experiment [2] it was 5.06 µM.

For `CN(C)CCNC(=O)c1ccc(Cl)c2c(=O)c3cccc([N+](=O)[O-])c3[nH]c12`, the IC50 in experiment [1] is 14.5 µM; in experiment [2] it was 2.28 µM.

As for `COCCN1C(C)=[N+](Cc2cnccn2)C2Cc3ccccc3CC21` (stereo not given), the half-inhibitory concentration (IC50) came to 15.3 µM in experiment [1] and 4.13 µM in experiment [2]. For the same compound, the outcome in experiment [3] was inactive.

As to `COCCNC(=O)c1ccc(NCc2ccccc2)c2c(=O)c3cccc(C)c3[nH]c12`, the IC50 in experiment [1] was 17.2 µM; in experiment [2], above 50 µM.

For the compound `CN(C)CCNC(=O)c1ccc(NCc2ccccc2)c2c(=O)c3cccc([N+](=O)[O-])c3[nH]c12`, the IC50 in experiment [1] amounted to 9.59 µM; in experiment [2], 5.61 µM.

Consider `COc1ccc(CNc2ccc(C(=O)NCCCN(C)C)c3[nH]c4c(C)cccc4c(=O)c23)cc1`, for which the IC50 in experiment [1] was 5.94 µM; in experiment [2], 4.12 µM.

Take `COc1ccc(CNc2ccc(C(=O)NCCN(C)C)c3[nH]c4c([N+](=O)[O-])cccc4c(=O)c23)cc1`: the results for the IC50 in experiment [1] and in experiment [2] were 4.5 µM and 1.05 µM, respectively.

With `COc1ccc(CNc2ccc(C(=O)NCCCN(C)C)c3[nH]c4c(N)cccc4c(=O)c23)cc1`, the IC50 in experiment [1] stood at 5.68 µM; in experiment [2] it was 13.4 µM.

In the case of `COc1cc(CNc2ccc(C(=O)NCCN(C)C)c3[nH]c4c(OC)cccc4c(=O)c23)cc(OC)c1OC`, the IC50 in experiment [1] and in experiment [2] was above 50 µM throughout.

Consider `COc1ccc(CNc2ccc(C(=O)NCCN(C)C)c3[nH]c4c(Cl)cc(Cl)cc4c(=O)c23)cc1`, for which the IC50 in experiment [1] and in experiment [2] was 17.5 µM each time.

As for `CN(C)CCNC(=O)c1ccc(N(C)C)c2c(=O)c3cccc([N+](=O)[O-])c3[nH]c12`, the concentration for half-maximal inhibition (IC50) in experiment [1] turned out to be 28.6 µM; in experiment [2], 3.54 µM.

For the compound `COc1cccc(CNc2ccc(C(=O)NCCN(C)C)c3[nH]c4c(C)cccc4c(=O)c23)c1`, the IC50 in experiment [1] amounted to 2.82 µM; in experiment [2], 3.65 µM; in experiment [4], 3.12 µM.

On to `COCCNC(=O)c1ccc(NCc2ccc(OC)cc2)c2c(=O)c3cccc(C)c3[nH]c12`, for which the IC50 in experiment [1] and in experiment [2] was above 50 µM in each case.

For `Cc1cccc2c(=O)c3c(NN)ccc(C(=O)NCCN(C)C)c3[nH]c12`, the IC50 in experiment [1] was 8.85 µM; in experiment [2], 13 µM.

For `COc1cccc2c(=O)c3c(NN)ccc(C(=O)NCCCN(C)C)c3[nH]c12`, the IC50 in experiment [1] came to 12.3 µM; in experiment [2], 14.8 µM.

Turning to `COc1ccc(CNc2ccc(C(=O)NCCCN(C)C)c3[nH]c4c(OC)cccc4c(=O)c23)cc1`, the IC50 stood at 10.8 µM in experiment [1] and 9.97 µM in experiment [2].

`CN(C)CCCNC(=O)c1ccc(N(C)C)c2c(=O)c3cccc([N+](=O)[O-])c3[nH]c12`: the IC50 in experiment [1] was found to be 36.8 µM; in experiment [2], 9.29 µM.

`Cc1cccc2c(=O)c3c(NCc4ccccc4)ccc(C(=O)NCCN(C)C)c3[nH]c12`: the IC50 in experiment [1] was found to be 7.99 µM; in experiment [2] it was 5.48 µM.

For the compound `COc1cccc2c(=O)c3c(NCc4ccccc4)ccc(C(=O)NCCN(C)C)c3[nH]c12`, the figures for the IC50 in experiment [1] and in experiment [2] were 5.5 µM and 13.7 µM, respectively.

Consider `COc1cccc(CNc2ccc(C(=O)NCCN(C)C)c3[nH]c4c([N+](=O)[O-])cccc4c(=O)c23)c1`, for which the figures for the IC50 in experiment [1] and in experiment [2] were 8.61 µM and 5.09 µM, respectively.

On to `COc1ccc(CNc2ccc(C(=O)NCCN(C)C)c3[nH]c4c(OC)cccc4c(=O)c23)cc1`, for which the IC50 in experiment [1] amounted to 5.15 µM; in experiment [2], 6.13 µM.

Consider `COc1cccc2c(=O)c3c(Cl)ccc(C(=O)NCCN(C)C)c3[nH]c12`, for which the IC50 in experiment [1] came out at 24.7 µM; in experiment [2], 18.5 µM.

Take `COCCNC(=O)c1ccc(NCc2cccc(OC)c2)c2c(=O)c3cccc(C)c3[nH]c12`: the IC50 in experiment [1] and in experiment [2] was above 50 µM throughout.

In general, inhibition refers to how much of the control response was suppressed. For the compound `COc1cccc2c1C(=O)c1c(O)c3c(c(O)c1C2=O)C[C@@](O)(C(=O)CO)C[C@@H]3O[C@H]1C[C@H](N)[C@H](O)[C@H](C)O1`, the inhibition in experiment [5] was 74.4%.

Consider `Cc1cccc2c(=O)c3c(Cl)ccc(C(=O)NCCN(C)C)c3[nH]c12`, for which the IC50 in experiment [1] and in experiment [2] was above 50 µM in each case.

`COCCNC(=O)c1ccc(NCc2cc(OC)c(OC)c(OC)c2)c2c(=O)c3cccc(C)c3[nH]c12`: the IC50 in experiment [1] and in experiment [2] was above 50 µM each time.

Regarding `COc1ccc(CNc2ccc(C(=O)NCCN(C)C)c3[nH]c4c(C)cccc4c(=O)c23)cc1`, the IC50 in experiment [1] turned out to be 2.11 µM; in experiment [2] it was 6.84 µM; in experiment [4] it was 6.91 µM.

Consider `CN(C)CCCNC(=O)c1ccc(NCc2ccccc2)c2c(=O)c3cccc([N+](=O)[O-])c3[nH]c12`, for which the IC50 in experiment [1] came to 2.43 µM; in experiment [2], 2.92 µM; in experiment [4], 3.97 µM.

Consider `COc1cc(CNc2ccc(C(=O)NCCN(C)C)c3[nH]c4c([N+](=O)[O-])cccc4c(=O)c23)cc(OC)c1OC`, for which the figures for the IC50 in experiment [1] and in experiment [2] were 7 µM and 5.73 µM, respectively.

For the compound `COCCNC(=O)c1ccc(NCc2ccc(C(F)(F)F)cc2)c2c(=O)c3cccc(C)c3[nH]c12`, the IC50 in experiment [1] and in experiment [2] was above 50 µM throughout.

As to `CCc1ccc(CNc2ccc(C(=O)NCCCN(C)C)c3[nH]c4c([N+](=O)[O-])cccc4c(=O)c23)cc1`, the results for the IC50 in experiment [1] and in experiment [2] were 5.78 µM and 4.69 µM, respectively.

The values are drawn from ChEMBL document CHEMBL4007449, “Novel multi-substituted benzyl acridone derivatives as survivin inhibitors for hepatocellular carcinoma treatment” (Eur J Med Chem, 2017).
